From ChEMBL document CHEMBL1134326, “C-16 artemisinin derivatives and their antimalarial and cytotoxic activities: syntheses of artemisinin monomers, dimers, trimers, and tetramers by nucleophilic additions to artemisitene” (J Med Chem, 2001)

Columns and labels:
[1] = Cytotoxicity against KB cells.; assay type: functional, cell-based; conditions: Homo sapiens
Method in brief: (§1)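 Colorimetric cytotoxicity assay after Skehan on KB, BC and vero cell lines. Maximum concentration tested 130 µM. Ellipticine was the positive control. IC50 is reported in µM.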

[2] = Therapeutic index (TI) determined as IC50 of vero cells to that of EC50; assay type: cell-based; conditions: plasmodium falciparum, read-out: TI
BC [3] = test: Cytotoxicity against BC cells.; assay type: functional, cell-based; conditions: Homo sapiens; method in brief: as §1
Vero = test: Cytotoxicity against vero cells.; assay type: functional, cell-based; conditions: Chlorocebus sabaeus; method in brief: as §1
Plasmodium falciparum = test: Antimalarial activity against Plasmodium falciparum; assay type: functional, organism-based
Method in brief: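 P. falciparum K1 (multidrug-resistant), asexual erythrocytic stage kept in continuous in vitro culture; microculture radioisotope method after Desjardins. EC50 is the concentration giving 50% reduction in parasite growth, measured as [3H]hypoxanthine uptake. Artemisinin and dihydroartemisinin served as standards.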

KB = test: Cytotoxicity against KB cells; assay type: functional, cell-based; conditions: Homo sapiens; method in brief: as §1
BC [4] = test: Cytotoxicity against BC cells; assay type: functional, cell-based; conditions: Homo sapiens; method in brief: as §1

Row | SMILES | IC50 [1] [µM] | selectivity ratio [2] | IC50 (BC [3]) [µM] | IC50 (Vero) [µM] | EC50 (Plasmodium falciparum) [µM] | IA (KB) | IA (BC [4])
1 | CC1CCC2C(CC3(CCCCCCC4(CC5C(=O)OC6OC7(C)CCC8C(C)CCC5C68OO7)C(=O)OC5OC6(C)CCC7C(C)CCC4C57OO6)C(=O)OC4OC5(C)CCC6C(C)CCC3C46OO5)C(=O)OC3OC4(C)CCC1C32OO4 (stereo unspecified) | 2 | 1.6 | 2.8 | 9.2 | 0.0058 | – | –
2 | C[C@@H]1CC[C@H]2C(CCC(=O)c3ccc[nH]3)C(=O)O[C@@H]3O[C@]4(C)CC[C@@H]1[C@]32OO4 (stereo partly specified) | – | > 5.2 | – | > 130 | 0.0248 | Cytotoxic | Cytotoxic
3 | CCCCC[C@@H]1C(=O)O[C@@H]2O[C@]3(C)CC[C@H]4[C@H](C)CC[C@@H]1[C@@]24OO3 | 11 | 1.6 | 11 | 19 | 0.0117 | – | –
4 | CCCC[C@@H]1C(=O)O[C@@H]2O[C@]3(C)CC[C@H]4[C@H](C)CC[C@@H]1[C@@]24OO3 | 54 | > 9.4 | – | > 130 | 0.0138 | – | Cytotoxic
5 | C[C@@H]1CC[C@H]2[C@H](CCCCCCC[C@@H]3C(=O)O[C@@H]4O[C@@]5(C)CC[C@H]6[C@H](C)CC[C@@H]3[C@@]46OO5)C(=O)O[C@@H]3O[C@@]4(C)CC[C@@H]1[C@]32OO4 | 1.1 | – | 1.1 | 4.9 | 0.0011 | – | –
6 | CC1CCC2C(CSCCCSCC3C(=O)OC4OC5(C)CCC6C(C)CCC3C46OO5)C(=O)OC3OC4(C)CCC1C32OO4 (stereo unspecified) | – | – | – | – | 0.013 | – | –
7 | COC(=O)C(C)(C)CC1C(=O)O[C@@H]2OC3(C)CC[C@H]4[C@H](C)CC[C@@H]1[C@@]24OO3 (single isomer, unassigned) | – | > 5 | – | > 130 | > 0.0261 | Cytotoxic | Cytotoxic
8 | C[C@@H]1CC[C@H]2[C@@H](CCCCc3ccccc3)C(=O)O[C@@H]3O[C@]4(C)CC[C@@H]1[C@]32OO4 | 11 | 1.9 | 14 | 16 | 0.0084 | – | –
9 | CCCC1(CC2C(=O)OC3OC4(C)CCC5C(C)CCC2C35OO4)C(=O)OC2OC3(C)CCC4C(C)CCC1C24OO3 (stereo unspecified) | – | > 3 | – | > 130 | 0.0044 | Cytotoxic | Cytotoxic
10 | CC1CCC2C(CSCCSCC3C(=O)OC4OC5(C)CCC6C(C)CCC3C46OO5)C(=O)OC3OC4(C)CCC1C32OO4 (stereo unspecified) | – | – | – | – | 0.0074 | – | –
11 | CC1CCC2C(CCCCCCCC3(CC4C(=O)OC5OC6(C)CCC7C(C)CCC4C57OO6)C(=O)OC4OC5(C)CCC6C(C)CCC3C46OO5)C(=O)OC3OC4(C)CCC1C32OO4 (stereo unspecified) | 2.8 | – | 2 | 10 | 0.0031 | – | –
12 | CCC[C@H]1C(=O)O[C@@H]2O[C@]3(C)CC[C@H]4[C@H](C)CC[C@@H]1[C@@]24OO3 | – | > 2.1 | – | > 130 | 0.0063 | Cytotoxic | Cytotoxic
13 | C[C@@H]1CC[C@H]2[C@H](CCCCc3ccccc3)C(=O)O[C@@H]3O[C@]4(C)CC[C@@H]1[C@]32OO4 | 5.2 | 1.3 | 5 | 13 | 0.0103 | – | –
14 | CCCCCC1(CC2C(=O)OC3OC4(C)CCC5C(C)CCC2C35OO4)C(=O)OC2OC3(C)CCC4C(C)CCC1C24OO3 (stereo unspecified) | 23 | 1.6 | 36 | 63 | 0.0039 | – | –
15 | C[C@@H]1CC[C@H]2C(CCC(=O)c3ccccc3)C(=O)O[C@@H]3O[C@]4(C)CC[C@@H]1C32OO4 (stereo partly specified) | – | > 1 | – | > 130 | 0.0128 | Cytotoxic | Cytotoxic
16 | C[C@@H]1CC[C@H]2C(C[C@]3(C)C(=O)O[C@@H]4O[C@]5(C)CC[C@H]6[C@H](C)CC[C@@H]3[C@@]46OO5)C(=O)O[C@@H]3O[C@]4(C)CC[C@@H]1C32OO4 (stereo partly specified) | 23 | 8.9 | 13 | 89 | 0.001 | – | –
17 | CC1CCC2C(CC3(CCCCCCCC4(CC5C(=O)OC6OC7(C)CCC8C(C)CCC5C68OO7)C(=O)OC5OC6(C)CCC7C(C)CCC4C57OO6)C(=O)OC4OC5(C)CCC6C(C)CCC3C46OO5)C(=O)OC3OC4(C)CCC1C32OO4 (stereo unspecified) | 5.4 | > 2.1 | 9.6 | > 42 | > 0.02 | – | –
18 | CC1CCC2C(CSCCCCCSCC3C(=O)OC4OC5(C)CCC6C(C)CCC3C46OO5)C(=O)OC3OC4(C)CCC1C32OO4 (stereo unspecified) | – | – | – | – | 0.012 | – | –
19 | CC1CCC2C(CC3(Cc4ccc(F)cc4)C(=O)OC4OC5(C)CCC6C(C)CCC3C46OO5)C(=O)OC3OC4(C)CCC1C32OO4 (stereo unspecified) | 7.7 | 4.8 | 7.4 | 1.1 | 0.0023 | – | –
